Results taken from PMC2771698 (Journal of medicinal chemistry, 2009).
Values joined by “and” are separate entries in the source; they are usually repeats but may differ in a detail not shown here. Identical values can stand only once. Like-named read-outs stand apart in the source and are kept apart here.

Legend:
T. cruzi amastigotes = experiment: T. cruzi; assay type: cell-based, Trypanosoma cruzi; conditions: read-out: EC50 T. cruzi
How it was run: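 β-galactosidase-expressing Tulahuen strain grown as intracellular amastigotes in murine 3T3 fibroblasts, 96-well format, colorimetric read-out. Test compounds HPLC-purified to a single peak, with ≥95% estimated purity by 1H NMR. Each tested in triplicate to derive EC50.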

[1] = cited from earlier work
[2] = Single oral dose pharmacokinetics in BALB/c mice; assay type: in vivo; conditions: single dose 50 mg/kg oral gavage; for AUC 0_5hr, Mouse 1, 2, 3 / Tmax, Mouse 1, 2, 3 / Cmax, Mouse 1, 2, 3: Balb/c mice, individual mice, 50 mg/kg; for Cmax, Mouse 1, 2, 3: plasma
[3] = tested on: T. cruzi trypomastigotes (Tulahuen strain); experiment: Efficacy in mice infected with T. cruzi; assay type: in vivo; conditions: days 7–27 post-infection
How it was run: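 Female BALB/c mice (7–8 weeks) infected subcutaneously with 1×10^4 Tulahuen trypomastigotes; treatment began day 7 post-infection. Groups of 6 dosed by oral gavage twice daily for 21 days, 100 µL per dose in 20% (w/v) hydroxypropyl β-cyclodextrin; vehicle-only group included. Parasitemia counted in 5 µL tail blood under coverslip, 50 high-power fields, through day 97. Pre-morbid mice euthanized; survivors sacrificed day 100.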

T. cruzi = experiment: PCR detection of T. cruzi parasitemia in blood of treated mice at day 100; assay type: in vivo; conditions: for PCR parasite detection after 100 days post infection: days 7–27 post-infection, groups of 6
[4] = mice and rats; cited from earlier work
[5] = 50 mg/kg oral gavage twice per day
[6] = 20 mg/kg oral gavage twice per day

Compound `Cc1cccc(-c2cccc(NCc3cncn3Cc3ccccc3)c2)c1C` [Compound 35i] has an EC50 (T. cruzi amastigotes; Table 4, general structure IV) of 300 nM.

In the case of `c1ccc(-c2ccc(Cn3cncc3CNc3ccc(-c4nc5ccccc5s4)c(-c4ccccc4)c3)cc2)cc1` [Compound 27d], the “pharmacokinetic profile in mice” value [1] is given as “good pharmacokinetic profile”.

For `Cc1ccccc1-c1cccc(NCc2cncn2Cc2ccccc2)c1` [Compound 35g], the EC50 (T. cruzi amastigotes; Table 4, general structure IV) was 310 nM.

For `c1ccc(-c2ccc(Cn3cncc3CNc3ccc(-c4cncs4)c(-c4ccccc4)c3)cc2)cc1` [Compound 27a], the “pharmacokinetic profile in mice” value [1] is given as “good pharmacokinetic profile”.

For `CC(C)c1ccc(Cn2cncc2CNc2ccc(-c3nc4ccccc4s3)c(-c3ccccc3)c2)cc1` [Compound 32a], the EC50 (T. cruzi amastigotes; Table 3, general structure III) was 860 nM.

Work on `Cc1cccc(-c2cc(NCc3cncn3Cc3ccc(-c4ccccc4)cc3)ccc2-c2nc3ccccc3s2)c1C` [Compound 32h] yielded an EC50 (T. cruzi amastigotes; Table 3, general structure III) of 101 nM.

For `CCc1ccc(Cn2cncc2CNc2ccc(-c3nc4ccccc4s3)c(-c3ccccc3)c2)cc1` [Compound 32b], the EC50 (T. cruzi amastigotes; Table 3, general structure III) was 190 nM.

For `Nc1cc(-c2ccccc2)ccc1Cn1cncc1CNc1ccc(Cl)c(-c2ccccc2)c1` [Compound 44a, (6-Chloro-biphenyl-3-yl)-[3-(3-amino-biphenyl-4-ylmethyl)-3H-imidazol-4-ylmethyl]-amine], the EC50 (T. cruzi amastigotes; Table 5, general structure V) was 1.5 nM and 2.1 nM, the “AUC 0_5hr, Mouse 1, 2, 3” value [2] was 6700 ng·h/mL and 5600 ng·h/mL and the “Tmax, Mouse 1, 2, 3” value [2] was 1.0 h. The “Cmax, Mouse 1, 2, 3” value [2] was 1900 ng/mL, the “suppression of parasitemia in blood (microscopy)” value (shortened to “suppression of parasitemia”) [3, 5] was “dramatically suppressed” and the “PCR parasite detection after 100 days post infection” value (“PCR parasite detection” for short) (T. cruzi; [5]) was 6 of 6 mice.

For `Fc1ccc(Cn2cncc2CNc2ccc(-c3nc4ccccc4s3)c(-c3ccccc3)c2)c(F)c1` [Compound 32d], the EC50 (T. cruzi amastigotes; Table 3, general structure III) was 630 nM.

`Cc1ccccc1-c1cc(NCc2cncn2Cc2ccc(-c3ccccc3)cc2)ccc1-c1nc2ccccc2s1` [Compound 32g] gave an EC50 (T. cruzi amastigotes; Table 3, general structure III) of 42 nM.

With `Nc1cc(-c2ccccc2)ccc1Cn1cncc1CNc1ccc(-c2nc3ccccc3s2)c(-c2ccccc2)c1` [Compound 44d] the “AUC 0_5hr, Mouse 1, 2, 3” value [2] was 32400 ng·h/mL and 29000 ng·h/mL, the “Tmax, Mouse 1, 2, 3” value [2] was 2.0 h and the “Cmax, Mouse 1, 2, 3” value [2] was 8600 ng/mL. For the same compound, the “drug loss from plasma out to 5 hr” value ([2]; mice) was “significant drug loss was not observed”, the “suppression of parasitemia” value [3, 6] was “dramatically suppressed” and the “suppression of parasitemia” value [3, 5] was “most suppression”. For the same compound, the “PCR parasite detection” value (T. cruzi; [6]) was 5 of 6 mice, the “PCR parasite detection” value (T. cruzi; [5]) was 2 of 6 mice and the “mice with parasitemia suppressed below PCR detectability” value (T. cruzi; 50 mg/kg twice per day, day 100) was 4 of 6.

Compound `Cc1ccccc1-c1ccc(Cn2cncc2CNc2ccc(-c3nc4ccccc4s3)c(-c3ccccc3)c2)cc1` [Compound 32f] has an EC50 (T. cruzi amastigotes; Table 3, general structure III) of 180 nM.

Compound `c1ccc(Cn2cncc2CNc2cccc(-c3cccnc3)c2)cc1` [Compound 35j] has an EC50 (T. cruzi amastigotes; Table 4, general structure IV) of 760 nM.

With `c1ccc(Cn2cncc2CNc2cccc(-c3ccccc3)c2)cc1` [Compound 35e] the EC50 (T. cruzi amastigotes; Table 4, general structure IV) was 400 nM.

In the case of `Nc1cc(-c2ccccc2)ccc1Cn1cncc1CNc1ccc(-c2cncs2)c(-c2ccccc2)c1` [Compound 44e], the EC50 (T. cruzi amastigotes; Table 5, general structure V) is reported as 13 nM.

Compound `N#Cc1ccc(NCc2cncn2Cc2ccc(-c3ccccc3)cc2N)cc1-c1ccccc1` [Compound 44b] has an EC50 (T. cruzi amastigotes; Table 5, general structure V) of 2.6 nM.

For `CC[C@@H]([C@H](C)O)n1ncn(-c2ccc(N3CCN(c4ccc(OC[C@@H]5CO[C@@](Cn6cncn6)(c6ccc(F)cc6F)C5)cc4)CC3)cc2)c1=O` [Posaconazole, posaconazole, reference compound], the “suppression of parasitemia” value [3, 6] is given as “most suppression”, the “PCR parasite detection” value (T. cruzi; [6]) is given as 0 of 6 mice and the terminal phase half-life [4] is given as 7 to 9 h.
